The source made the active and inactive calls. Unless noted, the rule behind the calls is not given here.
How the values were obtained:
[1] = target: Virion infectivity factor (Human immunodeficiency virus type 1 group M subtype B (isolate NY5)(HIV-1)) (UniProt P12504); test: Antagonist activity against HIV-1 GFP-tagged Vif in human HEK293FT cells co-expressing HA-tagged A3G assessed as upregulation of A3G levels at 50 uM measured after 16 hrs by immunoblotting method; type: cell-based; conditions: Human immunodeficiency virus 1
Method in brief: (§1)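 HEK293FT cells co-expressing HA-tagged A3G and either GFP-tagged Vif or Vif were incubated with or without compound (50 µM) for 16 h. Cell extracts were immunoblotted with anti-HA (A3G), anti-GFP (Vif) and anti-GAPDH antibodies. Untreated cells served as the comparison, and choline chloride was included as a negative control in the triazole series.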

[2] = target: Virion infectivity factor (Human immunodeficiency virus type 1 group M subtype B (isolate NY5)(HIV-1)) (UniProt P12504); test: Antagonist activity against HIV-1 GFP-tagged Vif in human HEK293FT cells co-expressing HA-tagged A3G assessed as downregulation of Vif expression expression at 50 uM measured after 16 hrs by immunoblotting method; type: cell-based; conditions: Human immunodeficiency virus 1; method in brief: as §1
[3] = target: Virion infectivity factor (Human immunodeficiency virus type 1 group M subtype B (isolate NY5)(HIV-1)) (UniProt P12504); test: (§2) Antagonist activity against HIV-1 Vif in human MT4 cells assessed as inhibition of viral infection at 50 uM measured after 16 hrs by cell-based assay; conditions: Human immunodeficiency virus 1
Method in brief: (§3)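 Antiviral activity was measured against wild-type HIV-1 in permissive MT-4 cells as a Vif-specificity counter-screen. RN-18 was the positive control, and cells cultured without inhibitor were the negative control. "No activity" means no inhibition at 50 µM.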

[4] = target: Virion infectivity factor (Human immunodeficiency virus type 1 group M subtype B (isolate NY5)(HIV-1)) (UniProt P12504); test: Antagonist activity against HIV-1 Vif in human H9 cells expressing A3G assessed as inhibition of viral replication by reverse transcriptase assay relative to vehicle-treated control; type: cell-based; conditions: Human immunodeficiency virus 1
Method in brief: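 Antiviral activity was measured against wild-type HIV-1 in non-permissive (A3G-expressing) H9 cells and reported as IC50. RN-18 was the positive control, and cells cultured without inhibitor were the negative control. Selected compounds were tested across doses, and MTS cell viability was checked in parallel at 50 µM.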

[5] = system: HeLa; test: Cytotoxicity against human HeLa cells at 50 uM measured after 16 hrs by MTS assay relative to DMSO control; type: cell-based
[6] = target: Virion infectivity factor (Human immunodeficiency virus type 1 group M subtype B (isolate NY5)(HIV-1)) (UniProt P12504); test: Antagonist activity against HIV-1 Vif in human MT4 cells assessed as inhibition of viral infection at 50 and 100 uM measured after 16 hrs by cell-based assay; conditions: Human immunodeficiency virus 1
[7] = target: Virion infectivity factor (Human immunodeficiency virus type 1 group M subtype B (isolate NY5)(HIV-1), UniProt P12504); test: as §2; design: species or system Human immunodeficiency virus 1; method in brief: as §3
Virion infectivity factor, sequence (P12504 whole entry): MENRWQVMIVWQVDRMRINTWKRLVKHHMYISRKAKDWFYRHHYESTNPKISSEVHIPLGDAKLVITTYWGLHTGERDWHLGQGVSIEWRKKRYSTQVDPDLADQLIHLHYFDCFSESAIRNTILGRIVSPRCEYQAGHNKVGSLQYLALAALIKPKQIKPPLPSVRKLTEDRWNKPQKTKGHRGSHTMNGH

Virion infectivity factor (Human immunodeficiency virus type 1 group M subtype B (isolate NY5)(HIV-1)), sequence (P12504 whole entry): as above

Row | Compound | Activity [1] | Activity [2] | Activity [3] | inhibition [4] | Activity [5] | Activity [6] | IC50 [7]
1 | COc1ccccc1NC(=O)c1ccccc1Sc1ccc([N+](=O)[O-])cc1 | Active | Active | inactive | Dose-dependent effect | Non-Toxic | inactive | –
2 | COc1ccc(OC)c(-n2cc(-c3ccccc3Sc3ccc([N+](=O)[O-])cc3)nn2)c1 | Active | Active | inactive | Dose-dependent effect | Non-Toxic | – | –
3 | COc1ccccc1-n1cc(-c2ccccc2Sc2ccc(C(F)(F)F)cc2)nn1 | Active | Active | inactive | Dose-dependent effect | Non-Toxic | – | –
4 | COc1ccccc1-c1noc(-c2ccccc2Sc2ccc([N+](=O)[O-])cc2)n1 | Active | Active | – | – | – | – | Not Active
5 | COc1ccccc1-n1cc(-c2ccccc2Sc2ccc([N+](=O)[O-])cc2)nn1 | Active | Active | – | – | – | – | Not Active
